A short description of data set [1]: Cytotoxicity against HEL cells assessed as minimum cytotoxic concentration required to cause microscopically detectable alteration in normal cell morphology. To be noted: human. The data set is classed as cell-based. A digest of the protocol: (§1)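 Run in parallel with antiviral assays on uninfected cell cultures; test compounds from 10 mg/ml DMSO stocks in serial dilution. Value is minimum cytotoxic concentration (MCC) producing microscopically detectable alteration of normal cell morphology.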

Data set [2] concerns Human alphaherpesvirus 2. The data set can be described thus: Antiviral activity against HSV2 G infected in human HEL cells assessed as inhibition of virus-induced cytopathicity after 3 days. The format is functional, organism-based. The conditions noted are these: Human alphaherpesvirus 2, strain G, 72 h. A digest of the protocol:
(§2)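 Confluent cell monolayers infected with 100 CCID50 virus; after 2 h adsorption at 37 °C, virus removed and serial compound dilutions added (DMSO stocks 10 mg/ml). Incubated 37 °C for 3 days until complete CPE in untreated virus control. EC50 = concentration protecting 50% of infected cells from viral cytopathogenicity; ">" marks highest concentration tested.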
In general terms: Protection from cytopathic effect is a common read-out in antiviral testing.

Data set [3] has as its system Vaccinia virus. The data set can be described thus: Antiviral activity against Vaccinia virus infected in human HEL cells assessed as inhibition of virus-induced cytopathicity after 3 days. The data set is classed as functional, organism-based. To be noted: Orthopoxvirus vaccinia, 72 h.
Data set [4] concerns Vesicular stomatitis virus. The data set can be described thus: Antiviral activity against Vesicular stomatitis virus infected in human HEL cells assessed as inhibition of virus-induced cytopathicity after 3 days. The data set is classed as functional, organism-based. To be noted: 72 h.
Data set [5] relates to Human alphaherpesvirus 1. The data set can be described thus: Antiviral activity against thymidine kinase-deficient ACV-resistant HSV1 KOS infected in human HEL cells assessed as inhibition of virus-induced cytopathicity after 3 days. The data set is classed as functional, organism-based. To be noted: Human alphaherpesvirus 1, KOS, 72 h.
Data set [6] can be described thus: Cytotoxicity against human HeLa cells assessed as minimum cytotoxic concentration required to cause microscopically detectable alteration in normal cell morphology. The format is cell-based. A digest of the protocol: as §1
Data set [7] deals with Vesicular stomatitis virus. The data set can be described thus: Antiviral activity against Vesicular stomatitis virus infected in human HeLa cells assessed as inhibition of virus-induced cytopathicity after 3 days. The format is functional, organism-based. The conditions noted are these: 72 h.
For data set [8], the system named is Human alphaherpesvirus 1. The experiment in a line: Antiviral activity against HSV1 KOS infected in human HEL cells assessed as inhibition of virus-induced cytopathicity after 3 days. The data set is classed as functional, organism-based. To be noted: Human alphaherpesvirus 1, KOS, 72 h.
For data set [9], the system named is Coxsackievirus B4. The experiment in a line: Antiviral activity against Coxsackievirus B4 infected in human HeLa cells assessed as inhibition of virus-induced cytopathicity after 3 days. The format is functional, organism-based. To be noted: Enterovirus B, 72 h. Summed up:
(§3)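 Confluent cell monolayers infected with 100 CCID50 virus; after 2 h adsorption at 37 °C, virus removed and serial compound dilutions added (DMSO stocks 10 mg/ml). Incubated 37 °C for 3 days until complete CPE in untreated virus control.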

Data set [10] relates to Respiratory syncytial virus. The experiment in a line: Antiviral activity against RSV infected in human HeLa cells assessed as inhibition of virus-induced cytopathicity after 3 days. The conditions noted are these: 72 h. The data set is classed as functional, organism-based. A digest of the protocol: as §2
A short description of data set [11]: Cytotoxicity against african green monkey Vero cells assessed as minimum cytotoxic concentration required to cause microscopically detectable alteration in normal cell morphology. The data set is classed as cell-based. The conditions noted are these: chlorocebus sabaeus. Summed up:
as §1

For data set [12], the system named is Human respirovirus 3. The experiment in a line: Antiviral activity against Parainfluenza virus type 3 infected in african green monkey Vero cells assessed as inhibition of virus-induced cytopathicity after 3 days. The data set is classed as functional, organism-based. To be noted: Human respirovirus 3, Vero, 72 h. A digest of the protocol: as §2
Data set [13] relates to Mammalian orthoreovirus 1. The data set can be described thus: Antiviral activity against Reovirus 1 infected in african green monkey Vero cells assessed as inhibition of virus-induced cytopathicity after 3 days. The data set is classed as functional, organism-based. The conditions noted are these: Mammalian orthoreovirus 1, Vero, 72 h. Summed up: as §2
Data set [14] has as its system Sindbis virus. The experiment in a line: Antiviral activity against Sindbis virus infected in african green monkey Vero cells assessed as inhibition of virus-induced cytopathicity after 3 days postinfection. The data set is classed as functional, organism-based. The conditions noted are these: 72 h. A digest of the protocol: as §2
The test system of data set [15] is Coxsackievirus B4. The experiment in a line: Antiviral activity against Coxsackievirus B4 infected in african green monkey Vero cells assessed as inhibition of virus-induced cytopathicity after 3 days. The data set is classed as functional, organism-based. To be noted: Enterovirus B, 72 h. Summed up:
as §2

For data set [16], the system named is Punta Toro virus. The experiment in a line: Antiviral activity against Punta Toro virus infected in african green monkey Vero cells assessed as inhibition of virus-induced cytopathicity after 3 days. The format is functional, organism-based. The conditions noted are these: 72 h. Summed up: as §3
A short description of data set [17]: Selectivity index, ratio of MCC for human HEL cells to EC50 for sVaccinia virus. The data set is classed as toxicity, cell-based. Summed up:
(§4)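 The ratio was MCC/EC50. MCC was the minimum concentration causing microscopically visible change in normal morphology of uninfected HEL, HeLa or Vero cells, scored in parallel with the antiviral test. EC50 came from the CPE assay: 100 CCID50 infection, 2 h adsorption at 37 °C, serial compound dilutions, and 3 days at 37 °C. It was the concentration protecting 50% of cells from virus-induced CPE.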

A short description of data set [18]: Selectivity index, ratio of MCC for african green monkey Vero cells to EC50 for Reovirus 1. To be noted: read-out: Selectivity Index. The data set is classed as toxicity, cell-based. Summed up:
as §4

Data set [19] is described as follows: Selectivity index, ratio of MCC for african green monkey Vero cells to EC50 for Sindbis virus. The data set is classed as toxicity, cell-based. To be noted: read-out: Selectivity Index. Summed up: as §4
Data set [20] is described as follows: Selectivity index, ratio of MCC for african green monkey Vero cells to EC50 for Coxsackievirus B4. The format is toxicity, cell-based. To be noted: read-out: Selectivity Index. A digest of the protocol: as §4
Data set [21] is described as follows: Selectivity index, ratio of MCC for african green monkey Vero cells to EC50 for Punta Toro virus. The format is toxicity, cell-based. The conditions noted are these: read-out: Selectivity Index. Summed up:
as §4

Data set [22] deals with Vaccinia virus. The data set can be described thus: Antiviral activity against Vaccinia virus Lister. The format is functional, organism-based.
Data set [23] relates to Vaccinia virus. The experiment in a line: Antiviral activity against Vaccinia virus Western Reserve. The format is functional, organism-based. The conditions noted are these: Orthopoxvirus vaccinia.
In data set [24] the test system is Vaccinia virus. The experiment in a line: Antiviral activity against Vaccinia virus Copenhagen. The data set is classed as functional, organism-based. The conditions noted are these: Orthopoxvirus vaccinia.
In data set [25] the test system is Cowpox virus. The experiment in a line: Antiviral activity against Cowpox virus Brighton. The format is functional, organism-based. The conditions noted are these: Cowpox virus (Brighton Red).
The nature of data set [26]: Selectivity index, ratio of MCC for human HEL cells to EC50 for sVesicular stomatitis virus. The format is toxicity, cell-based. The conditions noted are these: read-out: Selectivity Index. Summed up: as §4
A short description of data set [27]: Selectivity index, ratio of MCC for human HeLa cells to EC50 for Coxsackievirus B4. The data set is classed as toxicity, cell-based. The conditions noted are these: read-out: Selectivity Index. A digest of the protocol: as §4

One may read the EC50 as the concentration that produces a half-maximal response.

Converted amounts (≈) assume the structure as drawn. The source made the active and inactive calls. The rule behind the calls is not given here. Where only a bound is given, the exact number is not on record here.

Consider `CC(=O)N1N=C(c2ccc(Cl)cc2)CC1c1ccc(OCc2ccccc2)cc1` (configuration not stated), for which the values for the MCC in data set [1], in data set [6] and in data set [11] were 100 µg/mL, not below 20 µg/mL and 20 µg/mL, respectively. The EC50 in [2] was more than 20 µg/mL; in [3] it was 7 µg/mL (≈ 17.3 µM); in data set [4], more than 20 µg/mL; in data set [5] it was more than 20 µg/mL; in [7] it was more than 20 µg/mL; in data set [8], more than 20 µg/mL. Besides, the EC50 in [9] was more than 20 µg/mL; in data set [10], more than 20 µg/mL; in [12], more than 4 µg/mL; in data set [13], more than 4 µg/mL; in data set [14] it was more than 4 µg/mL; in data set [15] it was more than 4 µg/mL. For the same molecule, the EC50 in data set [16] was more than 4 µg/mL. In addition, the selectivity ratio in data set [17] came to 3.6; in data set [18], 5; in [19] it was 5; in data set [20], 5; in data set [21], 5. In addition, the result in data set [22], in data set [23], in data set [24] and in data set [25] was inactive.
Take `CC(=O)N1N=C(c2ccc(C)cc2)CC1c1ccc(OCc2ccccc2)cc1` (configuration not stated): the MCC in [1], in data set [6] and in data set [11] was 20 µg/mL in each case. The EC50 in data set [2], in data set [3], in [4], in data set [5], in [7] and in data set [8] was more than 4 µg/mL throughout. Also, the EC50 in [9], in data set [10], in [12], in [13], in [14] and in data set [15] was more than 4 µg/mL each time. Further, the EC50 in [16] is more than 4 µg/mL. Besides, the selectivity ratio in data set [26], in data set [27], in data set [18], in data set [19], in data set [20] and in data set [21] was 5 in each case.

The record behind these values is ChEMBL document CHEMBL1153616, “Synthesis and antiviral activity of new pyrazole and thiazole derivatives” (Eur J Med Chem, 2009).
